Screening results (PubChem)
Hits are enriched below; roughly 1.4% of the tested compounds scored in any of these assays.
CAL PDZ FP-1 – blocks peptide binding to human CAL PDZ domain. Q9HD26. inhibition, % at 20 µM. 330,000 tested, 0.02% active. purified CAL PDZ, TMR-peptide fluorescence polarization, 1 h;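 active = highest replicate inhibition of at least 40%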
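Control set: unlabelled peptide and DMSO controls / Material: purified CerCALP PDZ construct / Timing: 1 h incubation at room temperature before polarization reading / Doses: 20 µM, one dose / Detection: fluorescence polarization (mP)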
ARNT-TACC3 inh – ARNT/TACC3 interaction disruption. AID 623870. 390,000 tested, 0.66% active. AlphaScreen His-ARNT PAS-B/GST-TACC3 binding, luminescence; TACC3 fragment carries E629A point mutation. inhibition, % at 9.99 µM. Q9Y6A5;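 active = mean inhibition of replicates at least 50% and at least half of replicates each reaching 50%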
Dyrk1A ADPGlo – inhibitors of rat Dyrk1A kinase; Q63470; ADP-Glo luminescence, NFATc1 peptide; inhibition, % at 12.5 µM; 310,000 tested, 0.43% active; AID 504441; in the data active = inhibition above about 50%
CAL PDZ FP-2 – blocks peptide binding to the human CAL PDZ domain. Q9HD26. purified CAL PDZ, TMR-peptide fluorescence polarization, 1 h. inhibition, % at 24.9 µM. 300,000 tested, 0.92% active. AID 602252;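 active = mean inhibition of at least 30% with at least half of replicates also reaching 30%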
Each line names hits and unclear results; the compound was inactive in the other large screens.

O=C(O)CC1S/C(=N/N=C/c2ccccn2)NC1=O (configuration not stated)	ARNT-TACC3 inh 71.0 (no result: CAL PDZ FP-2)
Cc1cc(N2CCN(c3ccccc3)CC2)nc2ccccc12	CAL PDZ FP-2 62 (no result: CAL PDZ FP-1)
O=C(Nc1cc(Cl)ccc1N1CCOCC1)c1cccnc1Cl	CAL PDZ FP-2 64 (no result: Dyrk1A ADPGlo)
CCOc1ccc2nc(N(CCN(CC)CC)C(=O)/C=C/c3cccs3)sc2c1	CAL PDZ FP-2 31.0
CCCC(=O)Nc1cc(C(F)(F)F)ccc1N1CCOCC1	CAL PDZ FP-2 35
Cc1cc(C)cc(NC(=O)C2CCN(C(=O)[C@@H]3Cc4ccccc4CN3)CC2)c1	CAL PDZ FP-2 41.8
O=C(Nc1cccc2ccccc12)c1ccc(F)cc1	CAL PDZ FP-2 51.8
N#C/C(=C/c1cn[nH]c1-c1cccc(Br)c1)C(=O)O	none
COCCNC(=O)c1cn(CCOC)c(=O)c2c1c1ccccc1n2C	CAL PDZ FP-2 49.0
O=C(COc1cc(Cl)ccc1Cl)Nc1nnc(C2CC2)s1	CAL PDZ FP-2 37.3
CC=Cc1ccc2n(c1=O)C[C@@H]1[C@@H](CO)[C@H](C(=O)NCC)N(C(=O)CC3CC3)[C@H]21 (mixture of isomers)	none (no result: CAL PDZ FP-1, Dyrk1A ADPGlo, CAL PDZ FP-2)
CCCCC#Cc1ccc(C(=O)NNC(=O)Nc2cc(Cl)cc(Cl)c2)o1	CAL PDZ FP-2 30 (no result: Dyrk1A ADPGlo)
CN(C)CC(=O)N[C@H]1C=C[C@@H](CC(=O)NCCN2CCCCC2)O[C@H]1CO	none (no result: CAL PDZ FP-1, Dyrk1A ADPGlo, CAL PDZ FP-2)
O=C(NCc1ccc(F)cc1)[C@H]1[C@H](CO)[C@H]2Cn3c(cccc3=O)[C@@H]1N2CC1CCCC1	none (no result: CAL PDZ FP-1, Dyrk1A ADPGlo, CAL PDZ FP-2)
CN(C)/C=C1\C(=O)NN=C1c1ccccc1	ARNT-TACC3 inh 28
CC(Nc1nc(-c2ccccc2O)nc2ccccc12)c1ccccc1 (configuration not stated)	none
CCC(=O)NCc1csc(-c2cccs2)n1	none (no result: Dyrk1A ADPGlo)
C[C@H](CO)N1C[C@H](C)[C@H](CN(C)S(=O)(=O)c2cn(C)cn2)OCCCC[C@H](C)Oc2ccc(NC(=O)c3ccccc3)cc2C1=O	none (no result: CAL PDZ FP-1, Dyrk1A ADPGlo, CAL PDZ FP-2)
Cc1ccc(NC(=O)CCn2c(=O)oc3ccccc32)c(C)c1	CAL PDZ FP-2 48.5
CC(NC1=CC(=O)c2cccnc2C1=O)C(O)c1ccccc1 (configuration not stated)	ARNT-TACC3 inh 47.4
CC(C)NC(=O)Nc1ccc2c(c1)C(=O)N([C@H](C)CO)C[C@@H](C)[C@H](CN(C)Cc1ccc(Cl)c(Cl)c1)OCCCC[C@@H](C)O2	none (no result: CAL PDZ FP-1, Dyrk1A ADPGlo, CAL PDZ FP-2)
Cc1c(C(=O)N2CCOCC2)c(S(=O)(=O)Nc2cccc(C#N)c2)c(C)n1C	CAL PDZ FP-2 68
CN(C)C=C1C(=O)c2ccccc2C1=O	none (no result: CAL PDZ FP-2)
Cc1cc(C(=O)NP(=O)(N2CCOCC2)N2CCOCC2)c(C)n1-c1ccc(N(C)C)cc1	CAL PDZ FP-2 88
CC(C)(C)c1ccc(C(=O)NNc2ncccc2-n2cccc2)cc1	CAL PDZ FP-2 170 (no result: Dyrk1A ADPGlo)
O=C(CN1C(=O)COc2ccccc21)Nc1ccccc1F	none (no result: Dyrk1A ADPGlo)
COc1ccc(OC)c2sc(N3CCc4ccccc4C3)nc12	CAL PDZ FP-2 32.8 (no result: Dyrk1A ADPGlo)
CCNC(=S)N(CCN(C)C)Cc1cc2cc3c(cc2[nH]c1=O)OCO3	CAL PDZ FP-2 84.0 (no result: CAL PDZ FP-1)
COc1ccc(-c2cnc3c(c2)C(=O)N([C@H](C)CO)C[C@@H](C)[C@@H](CN(C)Cc2cccnc2)O3)cc1	none (no result: CAL PDZ FP-1, Dyrk1A ADPGlo, CAL PDZ FP-2)
COc1cc(/C=C/C(=O)OCC(=O)c2ccc[nH]2)cc(OC)c1OC	CAL PDZ FP-2 40
CCOC(=O)c1c(C)[nH]c(C(=O)OCC(=O)Nc2cc(C)c(Cl)cc2OC)c1C	CAL PDZ FP-2 37.0
COCC#Cc1cnc2c(c1)C(=O)N([C@H](C)CO)C[C@H](C)[C@@H](CN(C)C(=O)c1ccc3c(c1)OCO3)O2	none (no result: CAL PDZ FP-1, Dyrk1A ADPGlo, CAL PDZ FP-2)
CCOc1ccc2nc(SCC(=O)c3ccc(O)cc3O)sc2c1	CAL PDZ FP-2 36.1 (no result: CAL PDZ FP-1)
O=C(Nc1cccc2ccccc12)c1ccccc1	none
O=C(NC1CCCCCC1)c1cccc(N2CCCC2=O)c1	none
O=C(CC(=O)N/N=C/c1ccccc1)NCc1ccccc1	CAL PDZ FP-2 146.6
O=C(Cc1ccccn1)NCC[C@H]1CC[C@H](NC(=O)Nc2ccc(Cl)cc2)[C@H](CO)O1	none (no result: CAL PDZ FP-1, Dyrk1A ADPGlo, CAL PDZ FP-2)
O=C(C[C@@H]1C[C@H]2c3cc(NC(=O)NC4CCCC4)ccc3O[C@H]2[C@@H](CO)O1)NCc1ccncc1	none (no result: CAL PDZ FP-1, Dyrk1A ADPGlo, CAL PDZ FP-2)
COC(Cc1nnc(SC)n1-c1ccc(Cl)cc1)OC	none
COCc1cn(CC[C@H]2CC[C@@H](NC(=O)c3ccccc3)[C@H](CO)O2)nn1	none (no result: CAL PDZ FP-1, Dyrk1A ADPGlo, CAL PDZ FP-2)
C[C@H](CO)N1C[C@H](C)[C@H](CN(C)C(=O)Nc2ccc3c(c2)OCO3)Oc2ncc(C#CCN(C)C)cc2C1=O	none (no result: CAL PDZ FP-1, Dyrk1A ADPGlo, CAL PDZ FP-2)
CO[C@@H]1CN(C)C(=O)c2cc(NC(=O)Nc3cccc(F)c3)ccc2OC[C@H](C)N(C)C[C@H]1C	none (no result: CAL PDZ FP-1, Dyrk1A ADPGlo, CAL PDZ FP-2)
Cc1cccc(C(=O)Nc2cccc(C(=O)N/N=C/c3ccncc3)c2)c1	none
COC(=O)c1ccccc1NC(=O)Cn1cnc2c(cnn2-c2ccccc2)c1=O	none (no result: CAL PDZ FP-2)
CC(C)C(=O)Nc1ccc2c(c1)C(=O)N(C)[C@H]1CC[C@H](CC(=O)Nc3ccccc3F)O[C@@H]1CO2	none (no result: CAL PDZ FP-1, Dyrk1A ADPGlo, CAL PDZ FP-2)
CC[C@@H]1CCCCc2ccccc2[C@H](C(=O)C[C@H](O)CC(C)=O)OC1=O	CAL PDZ FP-2 54.0
CC(=O)N[C@H]1CC[C@@H](CC(=O)NCC2CCCCC2)O[C@H]1CO	none (no result: CAL PDZ FP-1, Dyrk1A ADPGlo, CAL PDZ FP-2)
O=C(NC1CCN(Cc2ccccc2)C1)c1cc(S(=O)(=O)N2CCOCC2)ccc1Cl (configuration not stated)	CAL PDZ FP-2 58.7
Cc1cc(C(=O)NP(=O)(N2CCOCC2)N2CCOCC2)c(C)n1-c1ccc(Br)cc1	none
Cc1noc(C)c1NC(=O)N(C)C[C@H]1Oc2ccc(NC(=O)Nc3ccc(F)cc3)cc2CC(=O)N([C@@H](C)CO)C[C@H]1C	none (no result: CAL PDZ FP-1, Dyrk1A ADPGlo, CAL PDZ FP-2)
O=C(Oc1cccc2cccnc12)c1ccc(Br)o1	none (no result: CAL PDZ FP-2)
Cc1nc2c(=O)[nH]c(=S)[nH]c2[nH]c1=O	ARNT-TACC3 inh 34.7
COC(=O)c1c(N2C(=O)[C@H]3[C@@H](C2=O)[C@]2(C(=O)Nc4c(C)cc(C)cc42)N2CCC[C@@H]32)sc(C)c1C	CAL PDZ FP-2 66
C[C@H](CO)N1C[C@H](C)[C@H](CN(C)C(=O)NC2CCCCC2)Oc2ccc(NS(C)(=O)=O)cc2C1=O	none (no result: CAL PDZ FP-1, Dyrk1A ADPGlo, CAL PDZ FP-2)
O=C(C[C@@H]1C[C@H]2c3cc(NC(=O)CC4CC4)ccc3O[C@H]2[C@@H](CO)O1)NCCN1CCCCC1	none (no result: CAL PDZ FP-1, Dyrk1A ADPGlo, CAL PDZ FP-2)
c1ccc(-c2n[nH]c(-c3ccccn3)n2)cc1	ARNT-TACC3 inh 57.1 (no result: CAL PDZ FP-2)
O=C(N/N=C/c1ccc(O)cc1O)/C(=C/c1ccccc1)CCO	ARNT-TACC3 inh 70
CN(C)CC(=O)c1c(N)n(Cc2ccccc2)c(=O)n(C)c1=O	CAL PDZ FP-2 82
COc1ccc(S(=O)(=O)N/N=C(/C)c2cccc(NC(=O)c3ccccc3Cl)c2)cc1	CAL PDZ FP-2 43.0
Cc1ccc(/C=C2/CNC/C(=C/c3ccc(C)cc3)C2=O)cc1	CAL PDZ FP-2 38.8
CCOc1ccc2c(ccc(/C=C/c3cc(C)c4cccnc4c3O)[n+]2C)c1	ARNT-TACC3 inh 65.3 (no result: Dyrk1A ADPGlo)
COc1ccc(S(=O)(=O)N(C)C[C@H]2Oc3c(NC(=O)NC(C)C)cccc3C(=O)N([C@@H](C)CO)C[C@H]2C)cc1	none (no result: CAL PDZ FP-1, Dyrk1A ADPGlo, CAL PDZ FP-2)
COc1ccc(NC(=O)CN(C)C(=O)Cc2n[nH]c(=O)c3ccccc23)cc1	CAL PDZ FP-2 31
CC(C)(C)CC(=O)N1CCN(Cc2ccc3c(c2)OCO3)CC1	CAL PDZ FP-2 37.7
CC1COCC(C)N1C1=C(Cl)C(=O)c2ccccc2C1=O (configuration not stated)	ARNT-TACC3 inh 30.0
CCOC(=O)/C(C#N)=C1/SC(CC)C(=O)N1c1ccc(C)cc1 (configuration not stated)	CAL PDZ FP-2 55.8
CCN(C(=O)c1ccc(NC(=O)Cc2ccccc2)cc1)c1ccccc1	CAL PDZ FP-2 48
